High-throughput results (PubChem)
This is a sample that favours compounds with a hit; in the whole collection about 0.7% have one here.
CaV13 FRET inh – Primary screen for inhibitors of IQ motif and Ca2+-dependent inactivation inhibitor domain binding in CACNA1D, Förster resonance energy transfer in living cells, … | HEK cells, CFP/YFP FRET ICDI-IQ, plate reader, 10 min; percent FRET-ratio fall versus neutral wells | hit rate 0.098% among 340,000 | inhibition, % at 12.3 µM | AID 743397;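 active = mean replicate inhibition of at least 30% and at least 1% of replicates passing that level; inconclusive = only one of the two criteria is met; inactive = neither criterion is met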;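 also: 0% = median of the neutral control wells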
FN deposition inh – fibronectin deposition inhibition | hit rate 0.086% among 350,000 | AH1F fibroblasts, Alexa488-fibronectin deposition fluorescence, overnight | inhibition, % at 12.6 µM;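 active = mean inhibition across replicates of 30% or more, regardless of how many single replicates reach that level; inconclusive = mean under 30% yet at least half of replicates reach 30%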;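 also: positive control wells lacked labelled fibronectin entirely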
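Schedule: 1 h cell adhesion before compound, then overnight fibronectin incubation; test system: AH1F fibroblast monolayer depositing Alexa488-labelled fibronectin into matrix; quantity: 10000 AH1F cells per well; probe or stimulus: fluorescent fibronectin at 24 nM final; signal: fluorescence, ex 485 nm, em 525 nm; evaluation: percent inhibition as loss of matrix-bound fibronectin fluorescence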
N-glyco inh – N-linked glycosylation inhibition. reporter increase, % at 12.5 µM. hit rate 0.23% among 360,000. D54 ERlucT glycosylation luciferase reporter, 24 h; percent of 100 nM tunicamycin response;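 active = mean luciferase reporter signal, scaled so untreated is 0 and the glycosylation-blocking control 100, at or above a set limit in every replicate; inconclusive = mean reaches the limit but not every replicate does; inactive = mean below the limit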;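 also: luciferase carries N-glycosylation sites so blocking glycosylation raises the light; 0% = median of neutral control wells and 100% = median of 100 nM tunicamycin wells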
RAD54 branch – RAD54 (human) branch migration inhibition. Q92698. RAD54 Holliday junction branch migration, FAM/BHQ fluorescence. inhibition, % at 10.4 µM. hit rate 0.14% among 360,000. AID 602329;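 active = mean normalized replicate activity at least 40 and at least half of replicates scoring 40 or more; inconclusive = only one of the two criteria met; inactive = mean below 40 and under half of replicates reaching 40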;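 also: 0% = median of neutral control wells and 100% = median of positive control wells; inhibitors cause a drop in the FAM fluorescence signal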
RAD52 anneal inh – inhibitors of human RAD52 DNA annealing. recombinant RAD52 DNA annealing, FRET fluorescence. inhibition, % at 18.7 µM. hit rate 0.46% among 360,000;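 active = every replicate showing at least 50% inhibition; inconclusive = mean inhibition at least 50% but not in every replicate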
Target sequence (P43351 whole entry, looked up): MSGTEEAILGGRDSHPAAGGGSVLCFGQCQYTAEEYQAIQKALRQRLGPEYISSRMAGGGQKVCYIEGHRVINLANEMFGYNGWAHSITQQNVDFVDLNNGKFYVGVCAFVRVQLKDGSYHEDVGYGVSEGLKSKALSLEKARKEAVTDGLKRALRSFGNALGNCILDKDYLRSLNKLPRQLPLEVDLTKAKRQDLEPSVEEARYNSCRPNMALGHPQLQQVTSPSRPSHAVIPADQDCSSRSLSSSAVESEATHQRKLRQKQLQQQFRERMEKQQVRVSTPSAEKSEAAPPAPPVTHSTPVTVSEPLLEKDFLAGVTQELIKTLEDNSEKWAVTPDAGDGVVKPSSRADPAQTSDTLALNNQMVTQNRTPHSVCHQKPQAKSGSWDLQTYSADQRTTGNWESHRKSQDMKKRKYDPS
An asterisk follows results filed as active; ! = repeats disagree.

What do the screens show for `CCN1/C(=C/C(C)=C/c2sc3ccccc3[n+]2CC)Sc2ccccc21`?
CaV13 FRET inh: -10; FN deposition inh: -3; N-glyco inh: -17; RAD54 branch: 72*; RAD52 anneal inh: -295

Results for O=S(=O)(c1ccc(F)cc1)N1CCCCN2[C@H](CO)[C@H](c3ccc(C#CC4CCCC4)cc3)[C@H]2C1 ?
RAD54 branch: -3; RAD52 anneal inh: 58*

How did Cc1cccn2c(=O)c3cc(C(=O)NC(C)C)c(=N)n(Cc4ccncc4)c3nc12 do in these assays?
N-glyco inh: -1; RAD54 branch: 13

What do the screens show for `CC(=O)Nc1cccc(-c2ccnc3c2CC(C)(C(=O)Nc2cccc(C(F)(F)F)c2)O3)c1` (stereo not drawn)?
CaV13 FRET inh: -8; FN deposition inh: 30*; N-glyco inh: 2; RAD54 branch: -3; RAD52 anneal inh: -8

How did CC1CCN(CCCNC(=O)c2cc3c(s2)-c2ccccc2OC3)CC1 do in these assays?
CaV13 FRET inh: -3; FN deposition inh: 5; N-glyco inh: -5; RAD54 branch: 26; RAD52 anneal inh: 27

Results for CCCN(C)C[C@H]1OCCCC[C@@H](C)Oc2ccc(NS(=O)(=O)c3ccccc3)cc2C(=O)N([C@@H](C)CO)C[C@H]1C ?
FN deposition inh: 0; RAD54 branch: 3; RAD52 anneal inh: 54*

What do the screens show for `C[C@@H]1CCCCO[C@@H](CN(C)C(=O)Nc2cccc3ccccc23)[C@H](C)CN([C@@H](C)CO)C(=O)c2cc(N(C)C)ccc2O1`?
RAD54 branch: -11; RAD52 anneal inh: 56*

Results for COc1ccc(CN(C)C[C@@H]2Oc3ccc(NC(=O)Nc4c(C)noc4C)cc3C(=O)N([C@H](C)CO)C[C@H]2C)cc1 ?
FN deposition inh: -6; RAD54 branch: 56*; RAD52 anneal inh: 0

What do the screens show for `Cc1ccc(-c2ccc(C3C(C#N)=C(N)Oc4n[nH]c(C)c43)o2)cc1` (stereo not drawn)?
CaV13 FRET inh: -6; FN deposition inh: -23; N-glyco inh: 12; RAD54 branch: -2

What do the screens show for `COc1ccc2c3c(n(C)c2c1)[C@H](CO)N(CC1CC1)CC31CCN(C(=O)CN(C)C)CC1`?
RAD52 anneal inh: 54*

What do the screens show for `CCC(CNc1cc(OC)cc2cccnc12)NC1CCCCC1` (stereo not drawn)?
CaV13 FRET inh: -23; FN deposition inh: -2; N-glyco inh: 1; RAD52 anneal inh: 36

What do the screens show for `Cc1cc(C)n2ncc(C(=O)NCc3ccc(Cl)cc3)c2n1`?
CaV13 FRET inh: -4; FN deposition inh: 46*; N-glyco inh: -3; RAD54 branch: 1

Results for COc1cccc(C(NC(C)=O)c2nc(-c3ccc(F)cc3OC)cs2)c1 (stereo not drawn) ?
CaV13 FRET inh: -11; FN deposition inh: 4; N-glyco inh: 50*; RAD54 branch: -3; RAD52 anneal inh: -3

Results for Cc1nc2ncccn2c1-c1csc(Nc2ccc(N(C)C)cc2)n1 ?
CaV13 FRET inh: 6; FN deposition inh: -21; N-glyco inh: 51*; RAD52 anneal inh: 4

What do the screens show for `C[C@H](CO)N1C[C@H](C)[C@@H](CN(C)C(=O)c2cccc(F)c2)Oc2ncc(C3=CCCCC3)cc2C1=O`?
RAD54 branch: 4; RAD52 anneal inh: 7

What do the screens show for `O=C1c2ccccc2C(=O)N1c1ccccc1`?
N-glyco inh: 1; RAD54 branch: -5; RAD52 anneal inh: -12

How did Cc1ccc(S(=O)(=O)Nc2ccc3c(c2)CC(=O)N([C@@H](C)CO)C[C@@H](C)[C@H](CN(C)Cc2ccc(-c4ccccc4)cc2)O3)cc1 do in these assays?
RAD54 branch: 1; RAD52 anneal inh: 83*

Results for Nc1ccc(C=C2C=Cc3ccccc32)cc1 ?
CaV13 FRET inh: -11; FN deposition inh: -14; N-glyco inh: -7; RAD54 branch: -3; RAD52 anneal inh: -20

What do the screens show for `COCCNC(=O)/C(C#N)=C/c1ccc(N2CCOCC2)o1`?
CaV13 FRET inh: -5; FN deposition inh: -5; N-glyco inh: 3

What do the screens show for `CC(CCC(C)C(C)(C)C)[C@@H]1CC[C@H]2C3C[C@H](OS(O)(=S)=S)[C@H]4C[C@H](OS(O)(=S)=S)[C@@H](OS(O)(=S)=S)C[C@]4(C)[C@H]3CC[C@]12C` (stereo partly drawn) (tested in a mixture with another compound)?
N-glyco inh: 5; RAD54 branch: 110*

Results for O=C(Nc1ccc(Cc2ccncc2)cc1)c1ccc([N+](=O)[O-])o1 ?
CaV13 FRET inh: -4; FN deposition inh: 10; N-glyco inh: 34*; RAD54 branch: -7; RAD52 anneal inh: -4

What do the screens show for `Cc1cc(=O)n2c3c(c4c(cc13)c(CN(C)C)cc(=O)n4C)OC2`?
CaV13 FRET inh: -6; FN deposition inh: 10; N-glyco inh: 31*; RAD52 anneal inh: 35

What do the screens show for `CCOC(=O)COc1ccc2c(C#N)c3ccccn3c2c1`?
CaV13 FRET inh: -142; FN deposition inh: 2; N-glyco inh: -3; RAD52 anneal inh: -23

Results for O=C(Nc1cccc(Cl)c1)N[C@H]1CC[C@@H](CCNC(=O)C2CCCC2)O[C@@H]1CO ?
FN deposition inh: -3; RAD54 branch: 2; RAD52 anneal inh: 4

How did CN1C(=O)c2cc(NC(=O)C3CCCC3)ccc2OC[C@H]2O[C@H](CC(=O)NCC(F)(F)F)CC[C@H]21 do in these assays?
FN deposition inh: -12; RAD54 branch: 3; RAD52 anneal inh: -5

What do the screens show for `COCC(=O)N1C[C@H](C)[C@@H](OC)CN(C)C(=O)c2ccc(NC(=O)c3ccc(F)cc3)cc2OC[C@@H]1C`?
FN deposition inh: -6; RAD52 anneal inh: -7

How did CCOC(=O)/C(C#N)=C/c1cc2cc(C)c(C)cc2nc1Cl do in these assays?
CaV13 FRET inh: -7; FN deposition inh: -16; N-glyco inh: 3; RAD54 branch: -8; RAD52 anneal inh: -66

How did Cc1noc(C)c1NC(=O)Nc1cccc2c1O[C@H](CN(C)Cc1ccc(C(F)(F)F)cc1)[C@H](C)CN([C@@H](C)CO)C2=O do in these assays?
RAD54 branch: 4; RAD52 anneal inh: 3

Results for COc1ccc(C2NC(=S)NC3=C2CCCC3=C2SCCS2)cc1 (stereo not drawn) ?
CaV13 FRET inh: -7; FN deposition inh: 6; N-glyco inh: 593*; RAD54 branch: -6; RAD52 anneal inh: -12

What do the screens show for `c1ccc(C2=Nn3c(nnc3-c3n[nH]c4c3CCC4)SC2)cc1`?
CaV13 FRET inh: -7; N-glyco inh: 38*; RAD54 branch: 2

Results for CNC[C@@H](CC1CCCCC1)NC[C@H](CC(C)C)NCCc1cccc(C(F)(F)F)c1 ?
CaV13 FRET inh: -4; FN deposition inh: 62*; N-glyco inh: -22; RAD54 branch: 28; RAD52 anneal inh: 13
